Active and inactive are the calls of the source. The calls are words filed in the database; no cut-off is given here.
Legend:
[1] = target: T1, Broad substrate specificity ATP-binding cassette transporter ABCG2 (Homo sapiens, UniProt Q9UNQ0); experiment: Inhibition of ABCG2 (unknown origin)
T1 sequence (Q9UNQ0 whole entry): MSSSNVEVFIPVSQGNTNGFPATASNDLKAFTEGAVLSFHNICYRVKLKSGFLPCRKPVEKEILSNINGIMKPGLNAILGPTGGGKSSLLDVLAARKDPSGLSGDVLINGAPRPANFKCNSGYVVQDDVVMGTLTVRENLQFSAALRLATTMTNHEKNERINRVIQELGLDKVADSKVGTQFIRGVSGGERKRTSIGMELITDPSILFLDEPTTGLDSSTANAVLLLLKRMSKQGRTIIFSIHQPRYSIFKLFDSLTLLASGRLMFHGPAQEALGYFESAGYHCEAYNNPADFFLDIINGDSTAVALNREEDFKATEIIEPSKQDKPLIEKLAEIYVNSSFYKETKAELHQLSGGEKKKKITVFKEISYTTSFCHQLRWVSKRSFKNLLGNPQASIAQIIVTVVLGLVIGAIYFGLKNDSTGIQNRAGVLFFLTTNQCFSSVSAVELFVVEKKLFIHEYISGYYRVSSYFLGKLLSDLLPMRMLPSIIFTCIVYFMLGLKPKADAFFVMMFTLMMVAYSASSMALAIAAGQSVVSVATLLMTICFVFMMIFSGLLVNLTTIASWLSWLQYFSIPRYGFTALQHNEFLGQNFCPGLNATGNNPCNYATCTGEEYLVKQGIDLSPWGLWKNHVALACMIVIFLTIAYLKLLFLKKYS

[2] = Cytotoxicity against MDCK2 cells assessed as reduction in cell viability after 72 hrs by MTT assay; assay type: cell-based, Canis lupus familiaris, MDCK-II; conditions: dog
Method in brief: (§1)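 Seeding 3 x 10³ cells/well, 6 h attachment at 37 °C, 5% CO2, then compound for 72 h. Controls: 10% DMSO (positive), medium (negative). MTT 5 mg/ml stock for 1 h; formazan in DMSO; A570, background 690 nm. Normalized to control; GI50 from variable-slope sigmoidal fit.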

[3] = target: T1, Broad substrate specificity ATP-binding cassette transporter ABCG2; experiment: Inhibition of human C-terminal GFP-tagged ABCG2 expressed in MDCK2 cells using pheophorbide A as substrate preincubated for 20 mins followed by substrate addition measured after 120 mins by flow cytometry; assay type: cell-based, MDCK-II
Method in brief: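 MDCK II BCRP cells, about 45,000/well in KHB, preincubated with compound for 20 min at 37 °C, 5% CO2. Pheophorbide A added (5 µM solution), then 120 min to steady state. Flow cytometry: excitation 488 nm, emission >670 nm (FL3); GFP in FL1. IC50 from 4-parameter logistic fit; duplicates.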

[4] = Cytotoxicity against MDCK2 cells expressing human C-terminal GFP-tagged ABCG2 assessed as reduction in cell viability after 72 hrs by MTT assay; assay type: ADME, cell-based, Canis lupus familiaris, MDCK-II; conditions: dog; method in brief: as §1
[5] = target: T1, Broad substrate specificity ATP-binding cassette transporter ABCG2; experiment: Induction of vanadate-sensitive ATPase activity of recombinant human ABCG2 expressed in baculovirus infected Sf9 cell membrane assessed as increase in inorganic phosphate production up to 1 uM after 20 mins by colorimetry; conditions: sf9, 20 min
Method in brief: (§2)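 Sf9 membranes from cells infected with baculovirus carrying human wild-type ABCG2, cholesterol-loaded; protein by BCA. Buffer: 40 mM MOPS-Tris pH 7.0, 50 mM KCl, 2 mM DTT, 500 µM EGTA-Tris, 5 mM azide, 1 mM ouabain, 10 µg protein. Reaction started with 3.3 mM MgATP, 20 min at 37 °C. Basal activity with 1 mM orthovanadate; 1 µM quercetin and 1 µM Ko143 as references. Pi by molybdate/ascorbate at 880 nm against K2HPO4 standard; triplicates.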

[6] = target: T1, Broad substrate specificity ATP-binding cassette transporter ABCG2; experiment: Inhibition of vanadate-sensitive ATPase activity of recombinant human ABCG2 expressed in baculovirus infected Sf9 cell membrane assessed as decrease in inorganic phosphate production at >1 uM after 20 mins by colorimetry; conditions: sf9, 20 min; method in brief: as §2
[7] = target: Multidrug resistance-associated protein 1 (Homo sapiens, UniProt P33527); experiment: Inhibition of ABCC1 in human H69AR cells at 10 uM incubated for 30 mins measured up to 3600 secs with time intervals of 60 secs by calcein accumulation assay; assay type: cell-based
Sequence of Multidrug resistance-associated protein 1 (P33527 whole entry): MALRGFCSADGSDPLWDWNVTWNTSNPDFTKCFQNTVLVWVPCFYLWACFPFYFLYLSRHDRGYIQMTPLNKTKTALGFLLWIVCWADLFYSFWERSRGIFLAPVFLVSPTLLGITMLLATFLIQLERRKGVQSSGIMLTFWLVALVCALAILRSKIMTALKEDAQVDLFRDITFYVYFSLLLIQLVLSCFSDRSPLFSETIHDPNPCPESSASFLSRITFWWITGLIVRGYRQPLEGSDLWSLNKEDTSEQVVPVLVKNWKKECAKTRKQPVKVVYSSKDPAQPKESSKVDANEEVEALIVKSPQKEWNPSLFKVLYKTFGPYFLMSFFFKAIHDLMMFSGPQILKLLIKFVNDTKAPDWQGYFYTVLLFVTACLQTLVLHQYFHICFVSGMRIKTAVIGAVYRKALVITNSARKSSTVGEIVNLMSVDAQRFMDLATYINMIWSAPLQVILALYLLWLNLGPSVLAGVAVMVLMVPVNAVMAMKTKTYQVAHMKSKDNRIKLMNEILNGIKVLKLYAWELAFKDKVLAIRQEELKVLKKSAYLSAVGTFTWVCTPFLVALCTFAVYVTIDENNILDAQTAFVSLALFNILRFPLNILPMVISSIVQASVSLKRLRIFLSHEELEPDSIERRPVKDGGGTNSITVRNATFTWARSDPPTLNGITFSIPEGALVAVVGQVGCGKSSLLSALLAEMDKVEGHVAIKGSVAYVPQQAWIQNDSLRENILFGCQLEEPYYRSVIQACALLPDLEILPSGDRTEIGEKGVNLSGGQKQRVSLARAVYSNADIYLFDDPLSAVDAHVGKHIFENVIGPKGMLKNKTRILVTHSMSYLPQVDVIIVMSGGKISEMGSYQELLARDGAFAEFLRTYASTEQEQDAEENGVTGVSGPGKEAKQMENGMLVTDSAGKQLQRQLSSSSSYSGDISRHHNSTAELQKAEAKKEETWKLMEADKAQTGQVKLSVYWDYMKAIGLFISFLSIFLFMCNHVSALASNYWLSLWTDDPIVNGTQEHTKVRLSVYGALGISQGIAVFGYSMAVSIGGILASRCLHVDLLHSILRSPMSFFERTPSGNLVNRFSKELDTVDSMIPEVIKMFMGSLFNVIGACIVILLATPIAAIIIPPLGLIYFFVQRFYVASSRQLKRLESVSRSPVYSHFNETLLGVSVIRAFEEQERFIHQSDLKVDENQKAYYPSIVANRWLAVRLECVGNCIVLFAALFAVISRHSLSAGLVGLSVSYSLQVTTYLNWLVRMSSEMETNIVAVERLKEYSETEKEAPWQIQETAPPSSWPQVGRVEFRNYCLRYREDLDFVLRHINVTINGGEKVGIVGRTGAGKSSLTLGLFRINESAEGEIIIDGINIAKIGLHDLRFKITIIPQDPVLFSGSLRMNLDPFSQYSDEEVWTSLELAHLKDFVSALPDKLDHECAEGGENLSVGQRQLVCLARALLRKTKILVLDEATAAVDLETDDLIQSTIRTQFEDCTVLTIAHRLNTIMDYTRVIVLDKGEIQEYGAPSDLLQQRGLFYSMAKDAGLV
Method in brief: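 Calcein AM assay in ABCC1-overexpressing H69AR cells, about 30,000/well, 30 min preincubation with compound at 10 μM. Calcein AM (1.25 µM solution) added; fluorescence at ex 485/em 520 nm every 60 s up to 3600 s at 37 °C.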

MDCK-II = experiment: Potentiation of SN-38-induced cytotoxicity in MDCK2 cells assessed as decrease in cell viability at 0.01 to 0.1 uM after 72 hrs by MTT assay; assay type: functional, cell-based; conditions: Canis lupus familiaris
Method in brief: (§3)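 SN-38 dose-response curves in MDCK II BCRP cells (canine kidney line stably transfected with human ABCG2 C-terminally fused to GFP) and parental MDCK II wild-type cells. Modulator was present at a final 0.01 or 0.1 µM. Cells were seeded at 3 x 10³ per well, attached 6 h, then exposed 72 h. MTT was read at 570 nm minus 690 nm. Data were normalized and fitted with variable-slope sigmoidal regression.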

ABCG2 = experiment: Therapeutic ratio of GI50 for MDCK2 cells expressing human C-terminal GFP-tagged ABCG2 to IC50 for human C-terminal GFP-tagged ABCG2 expressed in MDCK2 cells; assay type: ADME, cell-based; conditions: dog, read-out: TI
Method in brief: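 Ratio of GI50 from a 72 h MTT assay in MDCK II BCRP cells to IC50 from the pheophorbide A assay in the same cells.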

[8] = target: T1, Broad substrate specificity ATP-binding cassette transporter ABCG2; experiment: Inhibition of human C-terminal GFP-tagged ABCG2 expressed in MDCK2 cells assessed as SN-38-induced cytotoxicity by measuring cell viability at 0.01 to 0.1 uM after 72 hrs by MTT assay; assay type: cell-based; conditions: mdck-ii; method in brief: as §3
[9] = target: T1, Broad substrate specificity ATP-binding cassette transporter ABCG2; experiment: Non-competitive inhibition of human C-terminal GFP-tagged ABCG2 expressed in MDCK2 cells using pheophorbide A as substrate preincubated for 20 mins followed by substrate addition measured after 120 mins by Lineweaver-Burk plot analysis; assay type: cell-based; conditions: mdck-ii, 2 h
Method in brief: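 Pheophorbide A accumulation in MDCK II BCRP cells with substrate at 0.2, 0.4, 0.5, 1.0, 1.5 and 2.0 μM. Inhibitor at 0, 0.031, 0.1, 0.18, 0.31 and 0.56 μM. Transport velocities analyzed by Lineweaver-Burk linearization; inhibition type assigned from changes in KM and Vmax.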

[10] = target: T2, ATP-dependent translocase ABCB1 (Homo sapiens, UniProt P08183); experiment: Inhibition of ABCB1 in human A2780/ADR cells incubated for 30 mins measured up to 3600 secs with time intervals of 60 secs by calcein accumulation assay; assay type: cell-based
T2 sequence (P08183 whole entry): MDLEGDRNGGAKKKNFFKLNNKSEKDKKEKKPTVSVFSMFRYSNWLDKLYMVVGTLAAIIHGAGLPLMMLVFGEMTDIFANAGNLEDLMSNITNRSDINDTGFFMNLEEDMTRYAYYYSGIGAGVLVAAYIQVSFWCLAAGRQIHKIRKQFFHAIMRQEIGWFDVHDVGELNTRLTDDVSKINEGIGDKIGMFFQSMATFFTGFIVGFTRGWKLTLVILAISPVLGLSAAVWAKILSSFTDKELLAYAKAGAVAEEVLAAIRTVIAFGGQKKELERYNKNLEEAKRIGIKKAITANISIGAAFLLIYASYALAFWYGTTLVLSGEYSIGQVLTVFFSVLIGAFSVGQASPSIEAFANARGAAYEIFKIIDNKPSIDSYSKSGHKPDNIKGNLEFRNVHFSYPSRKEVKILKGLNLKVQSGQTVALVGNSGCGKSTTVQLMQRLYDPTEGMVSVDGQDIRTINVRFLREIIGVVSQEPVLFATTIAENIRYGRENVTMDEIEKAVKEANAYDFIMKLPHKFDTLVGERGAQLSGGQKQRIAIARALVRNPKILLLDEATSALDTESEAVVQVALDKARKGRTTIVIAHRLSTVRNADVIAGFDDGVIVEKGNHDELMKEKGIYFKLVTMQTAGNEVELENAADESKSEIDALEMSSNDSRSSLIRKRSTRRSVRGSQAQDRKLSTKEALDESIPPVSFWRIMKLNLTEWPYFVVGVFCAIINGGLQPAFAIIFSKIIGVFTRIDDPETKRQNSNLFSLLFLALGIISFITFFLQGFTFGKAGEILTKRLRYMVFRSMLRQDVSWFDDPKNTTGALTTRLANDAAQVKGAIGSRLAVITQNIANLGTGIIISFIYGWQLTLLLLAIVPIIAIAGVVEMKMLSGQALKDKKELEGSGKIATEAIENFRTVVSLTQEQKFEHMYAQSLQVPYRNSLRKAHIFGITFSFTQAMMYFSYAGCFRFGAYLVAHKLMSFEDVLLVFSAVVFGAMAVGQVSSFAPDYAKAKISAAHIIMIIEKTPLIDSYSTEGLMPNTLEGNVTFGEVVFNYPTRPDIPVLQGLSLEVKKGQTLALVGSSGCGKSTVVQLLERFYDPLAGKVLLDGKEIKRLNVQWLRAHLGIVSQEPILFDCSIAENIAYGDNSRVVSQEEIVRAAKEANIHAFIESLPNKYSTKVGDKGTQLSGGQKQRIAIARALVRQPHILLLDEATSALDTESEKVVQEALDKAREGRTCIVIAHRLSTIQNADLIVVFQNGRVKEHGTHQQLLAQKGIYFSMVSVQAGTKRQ

[11] = target: T2, ATP-dependent translocase ABCB1; experiment: Inhibition of ABCB1 mediated efflux in human MCF7/DX1 cells assessed as intracellular rhodamine-123 accumulation after 30 to 40 mins by flow cytometry; assay type: cell-based

## COc1ccc(/C=C/C(=O)c2ccc(OC)c(OC)c2)cc1OC
[1]
  IC50: 5.12 µM

## COc1ccc(/C=C/C(=O)c2ccc(Nc3nc(-c4ccc(OC)c(OC)c4)nc4ccccc34)cc2)cc1OC
[2]
  GI50 at 72 h: 132 µM
[3]
  IC50: 0.19 µM
[4]
  GI50 at 72 h: 92.9 µM
[5]
  Activity: Active
[6]
  inhibition (INH): Active
[7]
  inhibition (INH): Not Active
MDCK-II
  Activity: Active
ABCG2
  selectivity ratio: 489
[8]
  inhibition (INH): Active
[9]
  inhibition (INH): Active
[10]
  IC50: 14.9 µM

## COc1ccc2c3c1O[C@H]1C[C@@H](OC(=O)CCCCCCCCC(=O)O[C@H]4C=C[C@@]56CN(C)CCc7ccc(OC)c(c75)O[C@H]6C4)C=C[C@@]31CN(C)CC2
[11]
  IC50: 0.8 µM
